In ChEMBL document CHEMBL1136847, “Syntheses and potential anti-prostate cancer activities of ionone-based chalcones” (Bioorg Med Chem Lett, 2009):

How the values were obtained:
Format in all cases: functional, cell-based
[1] = system: LNCaP; experiment: Cytotoxicity against androgen-dependent human LNCAP cells with T877A AR mutant after 72 hrs by MTT assay
How it was run: (§1)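 Cells seeded at 6000–7000 per well in RPMI 1640 with 10% FBS, penicillin and streptomycin, left overnight, then exposed to a range of concentrations from DMSO stock (final DMSO 0.5%) for 72 h. MTT added for a further 2 h and formazan from viable cells read. IC50 taken from survival curves, 50% inhibition relative to 0.5% DMSO control; top concentration 150 µM.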

[2] = system: Androgen receptor (Homo sapiens), P10275 [T878A]; experiment: Antagonist activity at androgen receptor T877A mutant in human PC3 cells transiently transfected with pCMV-MMTV-Luc assessed as suppression of DHT-induced receptor transactivation; conditions: PC-3
How it was run: (§2)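 PC-3 cells seeded 24 h before co-transfection with MMTV-luciferase reporter (100 ng), the wild-type, T877A, W741C or H874Y AR plasmid (10 ng) and Renilla null luciferase (10 ng) using Lipofectamine 2000. Medium switched after 5 h to phenol red-free RPMI 1640 with 10% charcoal-stripped FBS. After 16 h, 0.1 nM DHT ± compound (0.1, 1.0 µM) for 24 h. Dual-luciferase read-out, Renilla-standardized, normalized to DHT alone (100%).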

[3] = Cytotoxicity against androgen-dependent human MDA PCa 2b cells with T877A/L701H AR mutant after 72 hrs by MTT assay
How it was run: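 Seeded at 6000–7000 cells per well in BRFF-HPC1 medium with 20% FBS, incubated overnight, then treated with serial concentrations diluted from DMSO stock (final DMSO 0.5%) for 72 h. Viability by MTT, 2 h with reagent, formazan measured. IC50 from survival curves as 50% inhibition versus 0.5% DMSO vehicle; maximum concentration tested 150 µM.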

[4] = system: CWR22R; experiment: Cytotoxicity against human 22Rv1 cells with H874Y AR mutant after 72 hrs by MTT assay; conditions: 22Rv1, 72 h; how it was run: as §1
[5] = system: T1, Androgen receptor (Homo sapiens), P10275 [W742C]; experiment: Antagonist activity at androgen receptor W741C mutant in human PC3 cells transiently transfected with pCMV-MMTV-Luc assessed as suppression of DHT-induced receptor transactivation; conditions: PC-3; how it was run: as §2
T1 sequence (whole entry): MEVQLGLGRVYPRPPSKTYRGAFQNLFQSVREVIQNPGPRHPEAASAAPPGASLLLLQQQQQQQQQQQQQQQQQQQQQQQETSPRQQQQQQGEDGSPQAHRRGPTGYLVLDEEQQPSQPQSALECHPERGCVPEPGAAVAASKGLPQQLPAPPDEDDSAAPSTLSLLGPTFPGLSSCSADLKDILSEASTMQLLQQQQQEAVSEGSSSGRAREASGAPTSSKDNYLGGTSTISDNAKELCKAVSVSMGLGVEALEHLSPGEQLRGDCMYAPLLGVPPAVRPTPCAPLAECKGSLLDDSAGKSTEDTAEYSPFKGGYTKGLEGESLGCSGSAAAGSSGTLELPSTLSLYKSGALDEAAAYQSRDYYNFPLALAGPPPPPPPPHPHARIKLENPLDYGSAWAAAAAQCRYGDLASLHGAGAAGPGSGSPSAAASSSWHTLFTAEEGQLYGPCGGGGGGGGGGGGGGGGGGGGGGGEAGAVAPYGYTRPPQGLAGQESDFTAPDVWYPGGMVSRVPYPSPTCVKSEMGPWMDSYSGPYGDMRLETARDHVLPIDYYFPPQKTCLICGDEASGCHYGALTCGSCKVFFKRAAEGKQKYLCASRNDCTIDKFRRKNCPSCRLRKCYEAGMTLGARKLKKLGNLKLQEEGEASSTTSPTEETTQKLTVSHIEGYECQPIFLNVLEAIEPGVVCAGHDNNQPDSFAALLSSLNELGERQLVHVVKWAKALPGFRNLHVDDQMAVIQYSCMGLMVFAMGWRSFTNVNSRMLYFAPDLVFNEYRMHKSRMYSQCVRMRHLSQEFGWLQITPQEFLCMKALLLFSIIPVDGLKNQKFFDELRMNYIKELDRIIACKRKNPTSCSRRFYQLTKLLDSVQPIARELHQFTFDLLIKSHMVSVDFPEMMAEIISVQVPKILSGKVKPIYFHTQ

[6] = Cytotoxicity against androgen-independent human C4-2B cells with T877A mutant after 72 hrs by MTT assay; conditions: LNCaP C4-2B; how it was run: as §1

Androgen receptor (Homo sapiens), P10275 [T878A], sequence (P10275 whole entry T878A): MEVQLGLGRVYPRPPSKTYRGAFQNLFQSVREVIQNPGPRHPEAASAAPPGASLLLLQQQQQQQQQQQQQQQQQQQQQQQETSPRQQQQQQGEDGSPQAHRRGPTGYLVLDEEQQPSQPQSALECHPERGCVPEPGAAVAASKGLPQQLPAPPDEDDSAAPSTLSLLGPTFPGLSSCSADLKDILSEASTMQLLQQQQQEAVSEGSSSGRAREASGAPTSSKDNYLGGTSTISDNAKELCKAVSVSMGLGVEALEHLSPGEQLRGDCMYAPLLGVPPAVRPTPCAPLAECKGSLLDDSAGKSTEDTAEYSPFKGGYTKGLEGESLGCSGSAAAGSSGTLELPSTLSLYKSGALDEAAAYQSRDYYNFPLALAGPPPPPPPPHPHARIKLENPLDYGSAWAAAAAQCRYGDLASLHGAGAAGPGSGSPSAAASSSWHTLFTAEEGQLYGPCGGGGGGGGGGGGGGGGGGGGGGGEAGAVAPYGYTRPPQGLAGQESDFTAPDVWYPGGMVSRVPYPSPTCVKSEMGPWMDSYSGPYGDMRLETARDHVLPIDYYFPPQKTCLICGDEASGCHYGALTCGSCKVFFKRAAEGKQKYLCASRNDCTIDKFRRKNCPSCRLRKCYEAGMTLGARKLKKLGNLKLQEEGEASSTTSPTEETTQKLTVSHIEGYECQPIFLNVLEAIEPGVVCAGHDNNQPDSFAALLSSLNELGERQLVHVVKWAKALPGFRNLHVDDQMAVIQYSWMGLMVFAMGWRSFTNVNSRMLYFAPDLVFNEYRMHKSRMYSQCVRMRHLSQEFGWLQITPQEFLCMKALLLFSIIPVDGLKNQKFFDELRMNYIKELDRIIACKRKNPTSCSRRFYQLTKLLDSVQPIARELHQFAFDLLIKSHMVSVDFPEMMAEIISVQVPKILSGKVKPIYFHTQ

SMILES: CC1=C(/C=C/C(=O)/C=C/c2cccc(C(F)(F)F)c2)C(C)(C)CCC1O (stereo unspecified)
- IC50 [1]: 740 nM
- Activity [2]: Dose-dependent effect
- IC50 [3]: 2600 nM
- IC50 [4]: 1700 nM
- Activity [5]: Dose-dependent effect
- IC50 [6]: 1400 nM
